As a reminder, the IC50 is the midpoint of a concentration-inhibition curve.

Holding throughout (type): cell-based
In one experiment the test system is HeLa. Briefly: SRB cytostatic activity assay, HeLa. Particulars: Homo sapiens, 72 h, read-out: Cytostatic activity IC50 HeLa. The gist of the method: (§1)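 Media were EMEM (KB, HepG2, U-87), RPMI 1640 (HeLa), F-12K (A-549), DMEM (MCF-7) and fibroblast growth medium (HDF), all with 10% FBS, at 37 °C and 5% CO2. About 10^4 cells/well grew 24 h, then test compound was added at 0.1–20 μg mL−1 (six levels) for 72 h. Cells were TCA-fixed 1 h at 4 °C, stained with 0.4% SRB, solubilised in Tris, read at A490; IC50, N = 3.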

Another experiment relates to A-549. Briefly: SRB cytostatic activity assay, A-549. The note with it: Homo sapiens, A549, 72 h, read-out: Cytostatic activity IC50 A-549. The gist of the method:
as §1

A further experiment deals with U-87 MG. Briefly: SRB cytostatic activity assay, U-87 MG. The note with it: Homo sapiens, 72 h, read-out: Cytostatic activity IC50 U-87 MG. The gist of the method:
as §1

For the next experiment, the system named is KB. Briefly: SRB cytostatic activity assay, KB. Particulars: Homo sapiens, 72 h, read-out: Cytostatic activity IC50 KB. Put shortly:
as §1

In another experiment the test system is HepG2. Kind of experiment: SRB cytostatic activity assay, HepG2. The note with it: Homo sapiens, HepG2, 72 h, read-out: Cytostatic activity IC50 HepG2. Put shortly: as §1
The next experiment deals with HDF. Kind of experiment: SRB cytostatic activity assay, normal control HDF. Particulars: 72 h, read-out: Cytostatic activity IC50 HDF. Put shortly:
as §1

≈ marks a conversion by molar mass, not a printed value. Starred links: 1 amine or outer side, 2 acyl side, 3 side chain; linkers in the order of their positions; H or OH if unused. Positions of bridges follow the written chain, without caps; N, C: chain ends. Non-standard residues stand in square brackets, D forms with d. Residues, ends and D or L forms follow the SMILES beside them. Chains are numbered I, II in the order given. Actinocin(9to1) = Cc1c2oc3c(C)ccc(C(=O)[*:1])c3nc-2c(C(=O)[*:2])c(N)c1=O; NMeV = CN[C@H](C(=O)O)C(C)C; Sar = CNCC(=O)O

Consider `Cc1c2oc3c(C)ccc(C(=O)N[C@@H]4C(=O)N[C@H](C(C)C)C(=O)N5CCC[C@H]5C(=O)N(C)CC(=O)N(C)[C@@H](C(C)C)C(=O)O[C@@H]4C)c3nc-2c(C(=O)N[C@@H]2C(=O)N[C@H](C(C)C)C(=O)N3CCC[C@H]3C(=O)N(C)CC(=O)N(C)[C@@H](C(C)C)C(=O)O[C@@H]2C)c(N)c1=O` [Actinomycin, Actinomycin D] (I: T[dV]P[Sar][NMeV] / II: T[dV]P[Sar][NMeV]; ester I:1-I:C, II:1-II:C; linker I:N-II:N via Actinocin(9to1)), for which the IC50 with HeLa was 1.13 ± 0.01 µg/mL (≈ 0.9 µM); in the experiment on A-549, 1.03 ± 0.83 µg/mL (≈ 0.82 µM); with U-87 MG, 0.92 ± 0.59 µg/mL (≈ 0.733 µM); in the experiment with KB, 1.07 ± 0.05 µg/mL (≈ 0.852 µM); with HepG2, 1.19 ± 0.02 µg/mL (≈ 0.948 µM); with HDF, 2.28 ± 0.11 µg/mL (≈ 1.82 µM).
For the molecule `Nc1ccn([C@@H]2O[C@H](CO)[C@@H](O)[C@@H]2O)c(=O)n1` [Cytarabine], the IC50 with HeLa was found to be 1.4 ± 0.08 µg/mL (≈ 5.76 µM); in the experiment with A-549 it was 1.17 ± 0.21 µg/mL (≈ 4.81 µM); in the experiment on U-87 MG, 1.03 ± 0.25 µg/mL (≈ 4.23 µM); in the experiment on KB, 0.95 ± 0.02 µg/mL (≈ 3.91 µM); with HepG2, 1.49 ± 0.04 µg/mL (≈ 6.13 µM); with HDF it was 1.94 ± 0.01 µg/mL (≈ 7.98 µM).

The record behind these values is paper PMC9065995 (RSC Advances, 2019).
